One series is filed under the species Homo sapiens. Nature of the series: Selectivity index, ratio of agonist activity at human RARalpha expressed in HEK293 cells assessed as increase in RARE-mediated transcription relative to bexarotene to agonist activity at human RXRalpha expressed in human HCT116 cells assessed as increase in RXRE-mediated transcription relative to bexarotene. The series is classed as cell-based. The procedure, abridged: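 HEK293 cells (60,000/well) transfected for 24 h with 250 ng pTK-DR5(X2)-Luc, 25 ng human RARα and 20 ng renilla. Treated 24 h at 100 nM; activity expressed as a percentage of all-trans-retinoic acid. This RARE activity is divided by 100 nM RXRE activity, with the bexarotene ratio set to 1.0.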

In series [1] the target is T1, Retinoic acid receptor RXR-alpha (Homo sapiens) (UniProt P19793).
T1 sequence (whole entry): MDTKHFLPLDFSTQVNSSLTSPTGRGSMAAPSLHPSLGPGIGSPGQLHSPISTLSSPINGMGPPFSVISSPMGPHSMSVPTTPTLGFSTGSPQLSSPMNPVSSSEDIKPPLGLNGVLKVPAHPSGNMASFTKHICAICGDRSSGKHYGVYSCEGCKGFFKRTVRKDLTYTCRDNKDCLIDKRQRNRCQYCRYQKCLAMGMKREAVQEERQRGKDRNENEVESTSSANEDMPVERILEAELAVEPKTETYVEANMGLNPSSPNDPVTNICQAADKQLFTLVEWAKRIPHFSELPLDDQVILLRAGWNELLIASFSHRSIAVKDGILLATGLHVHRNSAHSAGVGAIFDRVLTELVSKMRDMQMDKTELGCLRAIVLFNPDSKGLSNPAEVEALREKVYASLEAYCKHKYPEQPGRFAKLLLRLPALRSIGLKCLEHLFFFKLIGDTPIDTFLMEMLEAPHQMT
Nature of the series: Agonist activity at human RXRalpha expressed in human HCT116 cells assessed as increase in RXRE-mediated transcription incubated for 24 hrs by RXRE luciferase reporter gene assay. It counts as cell-based.

Series [2] addresses T2, Retinoid X receptor (Homo sapiens) (UniProt P28702+P48443+P19793). Nature of the series: Agonist activity at human RXR binding domain and activation domain expressed in human HCT116 cells assessed as rexinoid activity at 100 nM incubated for 24 hrs by luciferase reporter gene based mammalian two-hybrid assay relative to bexarotene. It counts as cell-based. A digest of the protocol:
(§1)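 HCT-116 cells plated overnight (80,000/well, DMEM with 10% FBS), co-transfected for 24 h with human RXR binding-domain (bait) and activation-domain (prey) vectors, pFR-Luc Gal4 reporter and renilla control. Treated 24 h at 25, 100 or 1000 nM final; vehicle ethanol or DMSO 0.1%. Dual-luciferase read-out. Three independent assays in triplicate; bexarotene set to 100%.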

Series [3] has as its target T2, Retinoid X receptor (Homo sapiens). The series can be described thus: Agonist activity at human RXR binding domain and activation domain expressed in human HCT116 cells assessed as rexinoid activity at 25 nM incubated for 24 hrs by luciferase reporter gene based mammalian two-hybrid assay relative to bexarotene. It counts as cell-based. A digest of the protocol: as §1
In general terms: Reporter assays use an easily measured gene product as a stand-in for the process of interest.

Series [4] concerns the target T3, Retinoic acid receptor RXR-alpha/oxysterols receptor LXR-alpha (Homo sapiens, UniProt P19793+Q13133).
T3 sequence (P19793 whole entry): T1 sequence (whole entry)
T3 sequence (Q13133 whole entry): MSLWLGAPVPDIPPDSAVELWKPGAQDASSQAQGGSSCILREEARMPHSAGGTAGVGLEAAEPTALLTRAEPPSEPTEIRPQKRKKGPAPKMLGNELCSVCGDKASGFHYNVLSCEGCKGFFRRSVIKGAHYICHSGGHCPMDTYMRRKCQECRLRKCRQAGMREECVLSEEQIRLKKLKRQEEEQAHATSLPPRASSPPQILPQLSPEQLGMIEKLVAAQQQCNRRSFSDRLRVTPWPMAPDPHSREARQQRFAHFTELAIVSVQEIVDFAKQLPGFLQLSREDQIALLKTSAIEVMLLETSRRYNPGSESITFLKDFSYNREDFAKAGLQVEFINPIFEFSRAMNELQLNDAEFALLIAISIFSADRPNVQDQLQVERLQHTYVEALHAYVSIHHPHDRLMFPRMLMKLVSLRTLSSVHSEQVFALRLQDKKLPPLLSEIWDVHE
Nature of the series: Agonist activity at human RXRalpha/LXRalpha expressed in human HCT116 cells assessed as reduction in SREBP-mediated transcription activity at 100 nM incubated for 24 hrs by luciferase reporter gene assay relative to bexarotene. The series is classed as cell-based. Details: scale not given: the % may be the effect or the level left. To be noted: 0.1 µM. The procedure, abridged: (§2)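 HCT116 cells co-transfected for 24 h with 100 ng pBP1c(6500)-Luc (about 6500 bp murine SREBP-1c promoter), 10 ng human LXRα and 20 ng renilla. Treated 24 h with compound at 100 nM, alone or with 100 nM TO901317. Luciferase output. Three independent assays in triplicate; bexarotene = 100%.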

The target in series [5] is T2, Retinoid X receptor (Homo sapiens). The series can be described thus: Antagonist activity against human RXR binding domain and activation domain expressed in human HCT116 cells assessed as reduction in bexarotene-induced rexinoid activity incubated for 24 hrs by luciferase reporter gene based mammalian two-hybrid assay. The series is classed as cell-based.
Series [6] has the same target. The series can be described thus: Agonist activity at human RXR binding domain and activation domain expressed in human HCT116 cells assessed as rexinoid activity at 1000 nM incubated for 24 hrs by luciferase reporter gene based mammalian two-hybrid assay relative to bexarotene. It counts as cell-based. The procedure, abridged:
as §1

Series [7] is described as follows: Mutagenicity in Saccharomyces cerevisiae D7 assessed as induction of mutagenesis by measuring forward and reverse mutations up to 0.1 mg/mL. The series is classed as toxicity.
The next series concerns the target T4, Retinoid X receptor (Homo sapiens, UniProt P28702+P48443+P19793).
T4 sequence (P28702 whole entry): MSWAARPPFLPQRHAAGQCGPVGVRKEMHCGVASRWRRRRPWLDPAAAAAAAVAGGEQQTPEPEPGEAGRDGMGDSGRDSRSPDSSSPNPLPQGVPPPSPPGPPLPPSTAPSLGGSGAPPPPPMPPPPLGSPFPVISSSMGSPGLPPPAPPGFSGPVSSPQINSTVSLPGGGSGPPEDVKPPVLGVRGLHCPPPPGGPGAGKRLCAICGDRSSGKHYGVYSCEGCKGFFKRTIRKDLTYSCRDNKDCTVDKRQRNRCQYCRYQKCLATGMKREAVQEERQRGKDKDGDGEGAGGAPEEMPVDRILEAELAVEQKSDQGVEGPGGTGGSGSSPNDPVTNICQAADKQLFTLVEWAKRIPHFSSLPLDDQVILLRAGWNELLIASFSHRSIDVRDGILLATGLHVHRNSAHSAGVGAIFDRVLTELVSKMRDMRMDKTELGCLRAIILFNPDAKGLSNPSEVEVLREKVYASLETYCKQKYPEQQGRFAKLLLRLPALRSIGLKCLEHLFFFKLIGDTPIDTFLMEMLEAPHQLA
T4 sequence (P48443 whole entry): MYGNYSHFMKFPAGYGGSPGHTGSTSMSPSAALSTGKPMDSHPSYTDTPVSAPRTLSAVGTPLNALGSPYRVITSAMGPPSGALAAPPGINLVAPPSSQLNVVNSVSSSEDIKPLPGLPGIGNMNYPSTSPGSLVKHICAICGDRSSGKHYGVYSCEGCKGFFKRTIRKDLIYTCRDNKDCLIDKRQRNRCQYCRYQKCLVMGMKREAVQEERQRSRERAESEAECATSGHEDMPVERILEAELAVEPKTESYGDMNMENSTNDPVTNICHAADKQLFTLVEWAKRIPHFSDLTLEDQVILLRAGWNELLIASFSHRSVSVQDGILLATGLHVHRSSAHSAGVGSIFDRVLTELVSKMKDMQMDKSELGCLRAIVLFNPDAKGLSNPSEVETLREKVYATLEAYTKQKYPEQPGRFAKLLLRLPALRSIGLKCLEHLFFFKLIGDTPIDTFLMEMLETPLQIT
T4 sequence (P19793 whole entry): T1 sequence (whole entry)
The series can be described thus: Agonist activity at human RXR binding domain and activation domain expressed in human HCT116 cells assessed as rexinoid activity incubated for 24 hrs by luciferase reporter gene based mammalian two-hybrid assay. It counts as cell-based.

The target of series [8] is T3, Retinoic acid receptor RXR-alpha/oxysterols receptor LXR-alpha. The series can be described thus: Agonist activity at human RXRalpha/LXRalpha expressed in human HCT116 cells assessed as reduction in SREBP-mediated transcription activity at 100 nM incubated for 24 hrs by luciferase reporter gene assay in presence of 100 nM LXR agonist TO901317 relative to bexarotene. It counts as cell-based. The arrangement: scale not given: the % may be the effect or the level left. As to conditions: 0.1 µM. The procedure, abridged:
as §2

The nature of series [9]: Lipid risk index, ratio of agonist activity at human RXRalpha/LXRalpha expressed in human HCT116 cells assessed as reduction in SREBP-mediated transcription activity to agonist activity at human RXRalpha expressed in human HCT116 cells assessed as increase in RXRE-mediated transcription. A digest of the protocol:
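Lipid risk index: SREBP-promoter luciferase activity (HCT116, LXRα-transfected, 100 nM compound with or without 100 nM TO901317, 24 h) divided by RXRE activity at 100 nM. The SREBP:RXRE ratio for bexarotene is set to 1.0.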

Series [10] has as its target T1, Retinoic acid receptor RXR-alpha (Homo sapiens). Nature of the series: Agonist activity at human RXRalpha expressed in human HCT116 cells assessed as increase in RXRE-mediated transcription at 100 nM incubated for 24 hrs by RXRE luciferase reporter gene assay relative to bexarotene. It counts as cell-based. A digest of the protocol: (§3)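 HCT-116 cells (80,000/well) co-transfected for 24 h with 250 ng RXRE-luciferase reporter (DR1 element from the rat cellular retinol binding protein II gene), 25 ng pSG5-human RXRα and 20 ng renilla. Dosed 24 h at 25, 100 or 1000 nM final; ethanol or DMSO vehicle 0.1%. Dual-luciferase read-out. Three independent assays in triplicate; bexarotene = 100%.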

The target is the same in series [11]. Nature of the series: Agonist activity at human RXRalpha expressed in human HCT116 cells assessed as increase in RXRE-mediated transcription at 25 nM incubated for 24 hrs by RXRE luciferase reporter gene assay relative to bexarotene. The series is classed as cell-based. A digest of the protocol: as §3
Series [12] has the same target. Nature of the series: Agonist activity at human RXRalpha expressed in human HCT116 cells assessed as increase in RXRE-mediated transcription at 1000 nM incubated for 24 hrs by RXRE luciferase reporter gene assay relative to bexarotene. The series is classed as cell-based. The procedure, abridged:
as §3

Another series relates to HuT78. The series can be described thus: Growth inhibition of human HUT78 cells at 200 nM incubated for 72 hrs by MTS assay relative to bexarotene. To be noted: HuT78, 72 h, read-out: GI. It counts as functional. A digest of the protocol: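 Hut78 cells in RPMI with 10% FBS at 37°C, 5% CO2. Plated 7,500 cells/well and immediately dosed at 200 nM for 72 h. MTS read at A490; percent inhibition with media control set to 0.0, compared with bexarotene set to 100%. Mean of three independent experiments.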
In general terms: Tetrazolium assays rely on reduction of a dye to a coloured formazan, in cell work by metabolically active cells.

Calls of active or inactive are those of the source. The calls are words filed in the database; no cut-off is given here.

On to `CC1=C(/C=C/C(C)=C/C=C/C(C)=C/C(=O)O)C(C)(C)CCC1`, for which the Ratio in the series filed under Homo sapiens was 9.5.

In the case of `Cc1cc2c(cc1C(=O)c1ccc(S(=O)(=O)O)cc1)C(C)(C)CCC2(C)C`, the outcome in series [1], in [2] and in series [6] was inactive. The Activity in series [3] is 0.6%; in [4], “Not Active”; in series [5], “Dose-dependent effect”; in series [7], “Non-Toxic”. Moreover, at Retinoid X receptor, the EC50 was over 80000 nM.

As to `CCN(c1ccc2c(c1)C(C)(C)CCC2(C)C)c1ncc(C(=O)O)cn1`, the Activity is 135 to 146% in [2]; “Active” in series [4]; 35 to 58% in series [6]; “Non-Toxic” in [7]; 13 to 17% in [8]; 68 to 89% in series [10]. Further, the Activity in series [11] lay within 27 to 66%; in series [12], 20 to 43%. The fold change (FC) in series [3] turned out to be 2. For the same molecule, in series [9], the Ratio was 0.49 - 0.51. Also, the EC50 at Retinoid X receptor came out at 40.9 nM. Also, in the series on HuT78, the inhibition of growth at 0.2 µM is over 85%.

Regarding `CCN(c1cnc(C(=O)O)cn1)c1cc2c(cc1C)C(C)(C)CCC2(C)C`, the result in series [1] was inactive. Moreover, in [2] (in the assay text read “relative to activity at 25 nM” for “relative to bexarotene”), the fold change (FC) is 5 to 16. In addition, the Activity in [3] is 3.4%; in series [4], 54 to 79%; in [7], “Non-Toxic”; in series [8] it was 29%. In addition, the Ratio in the series listed under Homo sapiens is over 0.5. In addition, the outcome in [12] was Active. Besides, the EC50 on Retinoid X receptor amounted to 295.5 nM. Also, in the series on HuT78, the inhibition of growth at 0.2 µM lay within 35 to 51%.

A word on the EC50: it is the midpoint of the concentration-response curve.

Values taken from ChEMBL document CHEMBL4428090, “Modeling, Synthesis, and Biological Evaluation of Potential Retinoid X Receptor (RXR)-Selective Agonists: Analogues of 4-[1-(3,5,5,8,8-Pentamethyl-5,6,7,8-tetrahydro-2-naphthyl)ethynyl]benzoic Acid (Bexarotene) and 6-(Ethyl(5,5,8,8-tetrahydronaphthalen-2-yl)amino)nicotinic Acid (NEt-TMN)” (J Med Chem, 2016).
